The source of these data is ChEMBL document CHEMBL4402562, “Discovery of Novel Peptidomimetic Boronate ClpP Inhibitors with Noncanonical Enzyme Mechanism as Potent Virulence Blockers in Vitro and in Vivo” (J Med Chem, 2020).

Assay [1] concerns the target ATP-dependent Clp protease proteolytic subunit (Escherichia coli (strain K12), UniProt P0A6G7). Nature of the assay: Inhibition of Escherichia coli ClpP.
The target of assay [2] is T1, ATP-dependent Clp protease proteolytic subunit (Staphylococcus aureus (strain NCTC 8325)) (UniProt Q2G036).
T1 sequence (whole entry): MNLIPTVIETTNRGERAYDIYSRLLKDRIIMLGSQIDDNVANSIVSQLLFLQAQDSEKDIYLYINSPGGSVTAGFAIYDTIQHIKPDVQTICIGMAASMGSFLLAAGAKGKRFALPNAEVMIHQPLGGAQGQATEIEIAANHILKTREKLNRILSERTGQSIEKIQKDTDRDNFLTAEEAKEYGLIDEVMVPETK
The assay can be described thus: Inhibition of N-terminal His6-sumo-tagged full length Staphylococcus aureus ClpP expressed in Escherichia coli […] assessed as enzyme activity recovery level at 20-fold molar excess pre-incubated for 10 mins before Suc-LY-AMC addition and measured after 1 hr followed by dialysis up to 72 hrs by fluorescence based assay relative to control. Set-up: scale not given: the % may be the effect or the level left. Summed up:
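ClpP (1 μM, 100 mM Hepes pH 7.0, 100 mM NaCl) incubated 1 h at RT with 20-fold molar excess inhibitor or DMSO. Dialyzed at 4 °C, buffer changed after 6 h and then every 24 h. Aliquots assayed for peptidase activity with Suc-LY-AMC. Thrice, single sample.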

In assay [3] the target is 20S proteasome (Homo sapiens) (UniProt P49721+P20618+P28074+P28062+P28065+P28072+P25786+P25787+P25788+P25789+P28066+P60900+O14818+Q8TAA3+P40306+A5LHX3+P49720+P28070+Q99436). The assay can be described thus: Inhibition of 20S proteasome (unknown origin) pre-incubated before Suc-LLVY-AM addition and measured after 1 hr by fluorescence based assay. It is filed as protein-complex assay.

In assay [4] the test system is Staphylococcus aureus. Nature of the assay: Inhibition of Staphylococcus aureus ClpXP expressed in Escherichia coli […] at 1 to 100 uM using FITC-casein substrate in presence of ATP-regenerating system incubated for 50 mins by fluorescence based assay. Summed up:
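3.6 μM SaClpP with 3 μM SaClpX in 25 mM Hepes pH 7.5, 20 mM MgCl2, 30 mM KCl, 0.03% Tween 20, 10% glycerol, 2 mM DTT. ATP regeneration: 4 mM ATP, 20 U/mL creatine kinase, 16 mM creatine phosphate. FITC-casein 0.048 mg/mL, 494/521 nm for 50 min; slope 300–1200 s vs DMSO. Thrice, triplicate wells.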

Assay [5] addresses T1, ATP-dependent Clp protease proteolytic subunit (Staphylococcus aureus (strain NCTC 8325)). The assay can be described thus: Inhibition of N-terminal His6-sumo-tagged full length Staphylococcus aureus ClpP expressed in Escherichia coli […] at 3 uM pre-incubated for 10 mins before 200 uM to 1 mM Suc-LY-AMC addition and measured after 1 hr by fluorescence based assay relative to control. Summed up:
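SaClpP (1 μM) in 100 mM Hepes pH 7.0, 100 mM NaCl preincubated 10 min at RT with 3 μM inhibitor. Suc-LY-AMC at 200 μM or 1 mM, fluorescence at 380/440 nm for 1 h at 37 °C. Slope relative to DMSO; three independent replicates.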

Assay [6] has the same target. The assay can be described thus: Binding affinity to N-terminal His6-sumo-tagged full length Staphylococcus aureus ClpP expressed in Escherichia coli […] assessed as change in melting temperature at 100 uM by differential scanning calorimetry analysis. Summed up:
(§1)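 DSC: SaClpP at 0.5 mg/mL (25 μM) incubated at RT with 100 μM inhibitor in assay buffer. Scanned at 1 °C/min over 30–90 °C, with a buffer-buffer scan subtracted. Tm taken as the thermogram peak maximum. Run once, single sample.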
(DSC measures the heat that a sample takes up or gives off during a temperature scan.)

The nature of assay [7]: Inhibition of human ClpP (57 to 277 residues) expressed in Escherichia coli […] pre-incubated for 10 mins before Ac-WLA-AMC addition and measured after 1 hr by fluorescence based assay relative to control. Summed up:
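hClpP (3.5 μM monomer) in 25 mM Tris-HCl pH 8.0, 100 mM KCl. Preincubated 10 min at RT with inhibitor, two-fold dilutions over 8 steps from 100 μM. Then 100 μM Ac-WLA-AMC, 380/440 nm for 1 h at 37 °C, slopes normalized to DMSO. Thrice, triplicate wells.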

Assay [8] concerns the target Coagulation factor X (Homo sapiens) (UniProt P00742). The assay can be described thus: Inhibition of human F10a up to 100 uM pre-incubated for 10 mins before Pefachrome Fxa addition and measured after […] based assay.
Assay [9] can be described thus: Inhibition of Pseudomonas aeruginosa ClpP1 expressed in Escherichia coli […] pre-incubated for 10 mins before Suc-LY- AMC addition and measured after 1 hr by fluorescence based assay relative to control. Summed up: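 PaClpP1 (0.5 μM monomer) in 25 mM Tris-Cl pH 7.5, 150 mM NaCl. Preincubated 10 min at RT with inhibitor, two-fold dilutions over 8 steps from 50 μM. Then 50 μM Suc-LY-AMC, 380/440 nm for 1 h at 37 °C, slopes normalized to DMSO. Thrice, triplicate wells.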

Assay [10] can be described thus: Inhibition of AlgW (unknown origin) up to 100 uM pre-incubated for 10 mins before Abz-T-V-A-W-pNA addition and measured after 1 hr by fluorescence based assay.
Assay [11] has as its target T1, ATP-dependent Clp protease proteolytic subunit (Staphylococcus aureus (strain NCTC 8325)). Nature of the assay: Binding affinity to N-terminal His6-sumo-tagged full length Staphylococcus aureus ClpP expressed in Escherichia coli […] assessed as melting temperature at 100 uM by differential scanning calorimetry analysis (reference value: 50.8 degC). In a few lines:
as §1

For assay [12], the target named is T2, ATP-dependent Clp protease proteolytic subunit (Staphylococcus aureus (strain NCTC 8325), UniProt Q2G036).
T2 sequence (Q2G036 whole entry): T1 sequence (whole entry)
Nature of the assay: Binding affinity to N-terminal His6-sumo-tagged full length Staphylococcus aureus ClpP expressed in Escherichia coli […] by ITC analysis. In a few lines:
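ITC at 500 rpm stirring after 150 s equilibration. A discarded 1 μL first injection, then 19 injections of 2 μL over 5 s each, 2–3 min apart, into 200 μL sample cell. Reference power 7 μcal/s, high gain, 5-s filter, baseline-corrected fit.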
(In general: In ITC the heat of successive injections is recorded.)

The target of assay [13] is T2, ATP-dependent Clp protease proteolytic subunit. The assay can be described thus: Binding affinity to N-terminal His6-sumo-tagged full length Staphylococcus aureus ClpP expressed in Escherichia coli […] assessed as shifting of melting peak of SaClpP by differential scanning calorimetry analysis. In a few lines:
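DSC: 0.5 mg/mL (25 µM) SaClpP with 100 µM compound or two-fold dilution series, RT; scanned 30-90 °C at 1 °C/min, buffer-buffer scan subtracted; Tm from thermogram peak maximum; single run.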

Assay [14] concerns Staphylococcus aureus. The assay can be described thus: Antivirulence activity against methicillin-resistant Staphylococcus aureus ATCC 33591 infected in BALB/c mouse model of skin abscess assessed as reduction in skin inflammation at 3 mg/kg injected into shaved area of skin once daily for 4 days measured after 12 hrs post last dose by hematoxylin and eosin staining based optical microscopy. The format is functional, organism-based. Summed up:
(§2)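 Same MRSA ATCC 33591 skin-abscess model in female BALB/c mice (n=5/group), 40 µL compound at 1.5 or 3 mg/kg injected into the infected shaved skin once daily for 4 days. On day 4 infected skin and heart, liver, spleen, lung, kidney fixed in 4% paraformaldehyde, embedded, sectioned, H&E stained and examined by microscopy; PBS-treated uninfected and vehicle controls.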

Assay [15] relates to Staphylococcus aureus. The assay can be described thus: Antivirulence activity against methicillin-resistant Staphylococcus aureus ATCC 33591 infected in BALB/c mouse model of skin abscess assessed as reduction in kidney histopathological changes at 3 mg/kg injected into shaved area of skin once daily for 4 days measured after 12 hrs post last dose by hematoxylin and eosin staining based optical microscopy. The format is functional, organism-based. Summed up:
as §2

Assay [16] has as its system Staphylococcus aureus. Nature of the assay: Antivirulence activity against methicillin-resistant Staphylococcus aureus ATCC 33591 infected in BALB/c mouse model of skin abscess assessed as reduction in liver histopathological changes at 3 mg/kg injected into shaved area of skin once daily for 4 days measured after 12 hrs post last dose by hematoxylin and eosin staining based optical microscopy. It is filed as functional, organism-based. In a few lines:
as §2

Assay [17] concerns Staphylococcus aureus. The assay can be described thus: Antivirulence activity against methicillin-resistant Staphylococcus aureus ATCC 33591 infected in BALB/c mouse model of skin abscess assessed as reduction in severe alveolar destruction at 3 mg/kg injected into shaved area of skin once daily for 4 days measured after 12 hrs post last dose by hematoxylin and eosin staining based optical microscopy. It is filed as functional, organism-based. Summed up:
as §2

In assay [18] the test system is Staphylococcus aureus. The assay can be described thus: Antivirulence activity against methicillin-resistant Staphylococcus aureus ATCC 33591 infected in BALB/c mouse model of skin abscess assessed as preservation of skin integrity at 3 mg/kg injected into shaved area of skin once daily for 4 days measured after 12 hrs post last dose by hematoxylin and eosin staining based optical microscopy. The format is functional, organism-based. In a few lines:
as §2

For assay [19], the system named is Staphylococcus aureus. The assay can be described thus: Antivirulence activity against methicillin-resistant Staphylococcus aureus ATCC 33591 infected in BALB/c mouse model of skin abscess assessed as reduction in interstitium thickening at 3 mg/kg injected into shaved area of skin once daily for 4 days measured after 12 hrs post last dose by hematoxylin and eosin staining based optical microscopy. The format is functional, organism-based. Summed up: as §2

The subject of assay [20] is Staphylococcus aureus. The assay can be described thus: Antivirulence activity against methicillin-resistant Staphylococcus aureus ATCC 33591 infected in BALB/c mouse model of skin abscess assessed as reduction in spleen histopathological changes at 3 mg/kg injected into shaved area of skin once daily for 4 days measured after 12 hrs post last dose by hematoxylin and eosin staining based optical microscopy. The format is functional, organism-based. Summed up:
as §2

In assay [21] the test system is Staphylococcus aureus. Nature of the assay: Antivirulence activity against methicillin-resistant Staphylococcus aureus ATCC 33591 infected in BALB/c mouse model of skin abscess assessed as reduction in heart histopathological changes at 3 mg/kg injected into shaved area of skin once daily for 4 days measured after 12 hrs post last dose by hematoxylin and eosin staining based optical microscopy. The format is functional, organism-based. In a few lines: as §2

The structures appear in SMILES notation. Activity calls are given as the source filed them. The rule behind the calls is not given here. Where a SMILES comes first, the peptide text is derived from it. The star is where a group is joined. Cbz = O=C(OCc1ccccc1)*; CH2Cl = ClC*

Chain of ATP-dependent Clp protease proteolytic subunit (Escherichia coli (strain K12), UniProt P0A6G7) (P0A6G7 whole entry): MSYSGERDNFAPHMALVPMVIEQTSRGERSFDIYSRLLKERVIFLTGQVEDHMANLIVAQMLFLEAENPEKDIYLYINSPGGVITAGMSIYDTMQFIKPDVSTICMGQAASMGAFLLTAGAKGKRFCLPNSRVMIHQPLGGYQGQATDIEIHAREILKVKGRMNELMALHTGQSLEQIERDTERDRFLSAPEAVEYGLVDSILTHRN
Chain of Coagulation factor X (Homo sapiens) (P00742 41-179 limits assumed): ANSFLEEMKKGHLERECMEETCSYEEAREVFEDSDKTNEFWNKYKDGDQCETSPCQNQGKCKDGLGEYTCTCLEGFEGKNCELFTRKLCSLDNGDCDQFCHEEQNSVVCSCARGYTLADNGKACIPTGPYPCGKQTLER
Chain of Coagulation factor X (Homo sapiens) (P00742 235-488 limits assumed): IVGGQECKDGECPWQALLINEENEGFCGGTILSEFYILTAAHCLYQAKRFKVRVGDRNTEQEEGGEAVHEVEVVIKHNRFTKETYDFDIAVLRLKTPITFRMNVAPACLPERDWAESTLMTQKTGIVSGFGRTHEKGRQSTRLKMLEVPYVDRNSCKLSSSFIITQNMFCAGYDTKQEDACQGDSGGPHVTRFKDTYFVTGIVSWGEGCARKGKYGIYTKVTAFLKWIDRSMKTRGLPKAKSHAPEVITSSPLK

As a reminder, the IC50 is the concentration that gives 50% inhibition. The compound `CC(C)C[C@H](NC(=O)OCc1ccccc1)C(=O)N[C@@H](Cc1ccc(O)cc1)C(=O)CCl` (Cbz-Leu-Tyr-CH2Cl) had an IC50 in assay [1] of 14.4 µM.

Usually ΔTm stands for the shift of the melting midpoint relative to a reference. One may read the Kd as a measure of binding affinity in units of concentration. In the case of `CC(C)C[C@H](NC(=O)CNC(=O)c1cc(Cl)ccc1Cl)B1OC(=O)CC(CC(=O)O)(C(=O)O)O1` (stereo partly specified), in assay [2], the Activity is 100%. Also, the inhibition entry in assay [3] and in assay [5] was “Active” in each case. The inhibition entry (in the assay on Staphylococcus aureus [4]; in assay [8]; in assay [10]) was “inactive” throughout. In assay [6], the ΔTm lay within 29.5 to 42.2 °C. Further, the IC50 in assay [7] and in assay [9] was 3 to 25 µM in each case. For the same compound, in assay [11], the Tm amounted to 66.5 °C. In [12], this compound returned a dissociation constant Kd of 7.3 µM. Moreover, in assay [13], the EC50 was determined as 19.9 µM.

Turning to `CN[C@H](CC(C)C)C(=O)N[C@H]1C(=O)N[C@@H](CC(N)=O)C(=O)N[C@H]2C(=O)N[C@H]3C(=O)N[C@H](C(=O)N[C@H](C(=O)O)c4cc(O)cc(O)c4-c4cc3ccc4O)[C@H](O)c3ccc(c(Cl)c3)Oc3cc2cc(c3O[C@@H]2O[C@H](CO)[C@@H](O)[C@H](O)[C@H]2O[C@H]2C[C@](C)(N)[C@H](O)[C@H](C)O2)Oc2ccc(cc2Cl)[C@H]1O`, the outcome in the assay on Staphylococcus aureus [14], with Staphylococcus aureus [15], in the assay with Staphylococcus aureus [16], in the assay on Staphylococcus aureus [17], with Staphylococcus aureus [18] and in the assay with Staphylococcus aureus [19] was Active. In addition, the result in the assay on Staphylococcus aureus [20] and in the assay on Staphylococcus aureus [21] was Active.
